Assay results: ChEMBL document CHEMBL1147741, “Chroman/catechol hybrids: synthesis and evaluation of their activity against oxidative stress induced cellular damage” (J Med Chem, 2006); call rule not given here

Columns and labels:
[1] = tested on: HT-22; test: Inhibition of glutamate-induced oxytosis of mouse hippocampal HT22 cells; type: functional, cell-based
Summary of the method: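 HT22 cells were plated at 4000 per well in phenol-red-free DMEM-HEPES with dextran-charcoal-treated FBS for 24 h. Serial compound dilutions were added with or without 5 mM glutamate for 24 h at 37 °C, and viability was read by MTT formazan conversion. EC50 is the concentration giving glutamate-exposed viability 50% of non-exposed cells; 3-7 independent experiments, mean ± SEM.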

[2] = tested on: Jurkat; test: Activity against hydrogen peroxide induced DNA damage in Jurkat T cells; type: functional, cell-based, Homo sapiens
Summary of the method: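 Jurkat T cells (1.5 × 10⁵ per well, RPMI 1640 with 10% FCS) were preincubated 1 h at 37 °C, given compound 30 min before glucose oxidase (60 ng, about 11.8 µM H₂O₂/min), and exposed 10 min. Alkaline comet assay followed: lysis, unwinding at pH >13 for 40 min, electrophoresis at 1 V/cm for 30 min, Hoechst 33342 staining, visual scoring of 100 nucleoids. IC50 is the concentration halving strand breakage.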

[3] = tested on: Radical scavenging activity; test: Antioxidant potency assessed chemically; type: functional
Summary of the method: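 TEAC determined by the Rice-Evans and Miller method, using 0.3 mM trolox solution with data normalized to 1.0 mM trolox.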

[4] = Homo sapiens, Jurkat, read-out: IC50

| Compound | EC50 [1] | IC50 ([2]; jurkat) | Activity [3] | IC50 [2, 4] |
| --- | --- | --- | --- | --- |
| COc1ccc(C#Cc2c(O)c(C)c(C)c3c2CCC(C)(C)O3)cc1OC | > 10 µM | – | – | – |
| O=C(O)/C=C/c1ccc(O)c(O)c1 [CAFFEIC ACID] | – | Not Active | 1.2 µM | – |
| Cc1c(C)c2c(c(C)c1O)CCC(C)(CNC(=O)/C=C/c1ccc(O)c(O)c1)O2 (stereo unspecified) | 1.14 µM | – | 6.53 µM | 25 µM |
| COc1c(C)c(C)c2c(c1C)CCC(C)(C(=O)N1CCN(C(=O)/C=C/c3ccc(O)c(O)c3)CC1)O2 (stereo unspecified) | 2.11 µM | – | 6.12 µM | 50 µM |
| Cc1c(C)c2c(c(NC(=O)/C=C/c3ccc(O)c(O)c3)c1O)CCC(C)(C)O2 | 1.23 µM | – | 4.28 µM | 5 µM |
| Cc1c(C)c2c(c(C)c1O)CCC(C)(C(=O)NCCNCCNC(=O)/C=C/c1ccc(O)c(O)c1)O2 (stereo unspecified) | > 10 µM | – | 6.33 µM | 50 µM |
| COc1ccc(/C=C/C(=O)N2CCN(C(=O)C3(C)CCc4c(C)c(O)c(C)c(C)c4O3)CC2)cc1OC (stereo unspecified) | 0.65 µM | Not Active | 1.26 µM | – |
| COc1c(C)c(C)c2c(c1CNC(=O)/C=C/c1ccc(O)c(O)c1)CCC(C)(C)O2 | 2.15 µM | – | 3.8 µM | 1 µM |
| Cc1c(C)c2c(c3c1OC(c1ccc(O)c(O)c1)C3)CCC(C)(C)O2 (stereo unspecified) | 1 µM | – | 5.9 µM | 10 µM |
| COc1ccc(CCc2c3c(c(C)c(C)c2OC)OC(C)(C)CC3)cc1OC | 4.59 µM | Not Active | 0.05 µM | – |
| Cc1c(C)c2c(c(C)c1O)CCC(C)(C(=O)NCCN1CCN(C(=O)/C=C/c3ccc(O)c(O)c3)CC1)O2 (stereo unspecified) | 6.35 µM | – | 6.24 µM | 20 µM |
| Cc1c(C)c2c(c(CCc3ccc(O)c(O)c3)c1O)CCC(C)(C)O2 | 0.93 µM | – | 3.74 µM | 5 µM |
| COc1c(C)c(C)c2c(c1CCc1ccc(O)c(O)c1)CCC(C)(C)O2 | 1.17 µM | – | 1.6 µM | 10 µM |
| COc1ccc(/C=C/c2c3c(c(C)c(C)c2OC)OC(C)(C)CC3)cc1OC | > 10 µM | – | – | – |
| COc1c(C)c(C)c2c(c1NC(=O)/C=C/c1ccc(O)c(O)c1)CCC(C)(C)O2 | > 10 µM | – | 6.53 µM | 20 µM |
| Cc1c(C)c2c(c(C)c1O)CCC(C)(C(=O)NCCNC(=O)/C=C/c1ccc(O)c(O)c1)O2 (stereo unspecified) | 7.36 µM | – | 6.5 µM | 75 µM |
| O=c1c(O)c(-c2ccc(O)c(O)c2)oc2cc(O)cc(O)c12 [QUERCETIN] | 2.98 µM | – | 4.3 µM | 5 µM |
| Cc1c(C)c2c(c(C)c1O)CCC(C)(C(=O)N1CCN(C(=O)/C=C/c3ccc(O)c(O)c3)CC1)O2 (stereo unspecified) | 1.48 µM | – | 6.55 µM | 50 µM |
| Cc1c(C)c2c(c(C)c1O)CCC(C)(C(=O)O)O2 (stereo unspecified) [TROLOX] | – | Not Active | 1 µM | – |
